From PubChem BioAssay
RAM network inh = blocks the yeast RAM network. S. cerevisiae dse1pr::URA3 reporter, 5-FOA growth OD615, 2 d; analog-sensitive cbk1-as2 kinase mutant strain. 190,000 compounds, 1.8% hits. inhibition, % at 50 µM;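 active means inhibition above a set limit, 3 SD over mean compound inhibition, cut at about 8.4% in these data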;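 further: 0% = DMSO-only wells with no growth and 100% = 10 µM 1-NA-PP1 full growth; inhibition rescues growth on 5-FOA so higher OD means more RAM inhibition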
NPY Y1 blocker = antagonists of human neuropeptide Y receptor Y1; P25929; HEK293-CNG Y1 cells, membrane potential fluorescence; NPY at EC95, then isoproterenol; inhibition, % at 3.6 µM; 200,000 compounds, 1% hits; AID 1040;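 active means inhibition above the campaign mean inhibition of all tested compounds plus 3 SD, cut at about 20% in these data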;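 further: 0% = DMSO wells given NPY plus isoproterenol and 100% = isoproterenol alone without NPY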
Target sequence (P25929 whole entry, looked up): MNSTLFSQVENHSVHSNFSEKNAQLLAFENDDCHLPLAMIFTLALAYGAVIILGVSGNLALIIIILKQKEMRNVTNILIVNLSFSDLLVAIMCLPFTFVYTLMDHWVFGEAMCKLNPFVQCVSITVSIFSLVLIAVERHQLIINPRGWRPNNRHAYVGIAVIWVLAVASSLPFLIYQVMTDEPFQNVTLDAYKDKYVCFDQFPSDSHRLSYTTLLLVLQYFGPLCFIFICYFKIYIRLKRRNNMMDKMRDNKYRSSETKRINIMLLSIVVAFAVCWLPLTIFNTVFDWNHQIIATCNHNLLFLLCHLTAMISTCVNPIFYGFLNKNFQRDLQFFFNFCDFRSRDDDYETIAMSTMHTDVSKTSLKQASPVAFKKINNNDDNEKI
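Benchmarks – high control isoproterenol alone, low control NPY with isoproterenol · Material – HEK293 Y1/CNG channel cell line · Times – dye 3 h, compound 60 min room temperature, stimulation 45 min · Probe or stimulus – NPY (25 nM), isoproterenol (1 µM), Ro 20-1724 (25 µM) · Evaluation – % inhibition of NPY effect · Signal – fluorescence, membrane potential probe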
NPY-Y2 antag = blocks the human neuropeptide Y Y2 receptor; P49146; NPY-Y2 expressing cells, antagonist mode; inhibition, % at 2.7 µM; 140,000 compounds, 0.99% hits; AID 793; in the data active means inhibition above about 17%;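 further: 0% = vehicle with agonist challenge and 100% = reference antagonist with challenge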
Target sequence (P49146 whole entry, looked up): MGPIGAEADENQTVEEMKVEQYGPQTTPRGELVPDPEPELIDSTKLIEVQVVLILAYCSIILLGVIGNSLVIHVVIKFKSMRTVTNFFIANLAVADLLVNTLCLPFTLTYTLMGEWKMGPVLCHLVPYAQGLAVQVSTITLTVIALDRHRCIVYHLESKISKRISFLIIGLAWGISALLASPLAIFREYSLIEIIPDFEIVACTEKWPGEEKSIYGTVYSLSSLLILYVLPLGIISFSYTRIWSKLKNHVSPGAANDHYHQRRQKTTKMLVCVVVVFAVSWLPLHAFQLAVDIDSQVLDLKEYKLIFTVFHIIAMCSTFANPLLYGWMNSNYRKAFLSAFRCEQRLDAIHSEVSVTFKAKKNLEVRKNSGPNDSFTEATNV
NPY-Y1 PAM-ag = potentiates or activates human NPY-Y1 receptor. P25929. activation, % at 3.6 µM. 220,000 compounds, 0.37% hits. NPY-Y1 expressing cells, potentiator/agonist activation; in the data active means activation above about 33%, passing the limit was not always enough;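 further: cells stimulated with NPY at EC10 then isoproterenol at EC100; 0% = low agonist plus stimulus and 100% = saturating agonist plus stimulus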
NPY-Y2 PAM-ag = human NPY-Y2 potentiation or agonism, primary screen; P49146; cells expressing NPY-Y2, potentiator/agonist read-out; activation, % at 3.6 µM; 220,000 compounds, 0.45% hits; AID 1359; in the data active means activation above about 27%;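 further: cells stimulated with NPY near EC25 plus isoproterenol at EC100; 0% = vehicle plus submaximal agonist and 100% = vehicle plus saturating agonist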
WT yeast gro inh = growth inhibition of WT yeast, mitochondrial fusion screen; mitochondrial fusion phenotypic screen, WT strain; inhibition, % at 10 µM; 190,000 compounds, 2.1% hits; in the data active means inhibition above about 58%; tested in S. cerevisiae
NPY-Y2 pot conf = human NPY-Y2 potentiation or agonism, confirmation; activation, % at 3.6 µM; 450 compounds, 20% hits; cell-based NPY-Y2 potentiator/agonist assay; shares compounds with NPY-Y2 PAM-ag; in the data active means activation above about 33%
NPY-Y1 potentiator = counter-screen for NPY-Y2 potentiators or agonists: NPY-Y1 potentiators or agonists; shares compounds with NPY-Y2 PAM-ag; Y1 HEK293-CNG cells, membrane potential fluorescence; activation, % at 3.6 µM; 450 compounds, 20% hits; AID 1651; in the data active means activation above about 45%;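 further: cells stimulated with submaximal NPY then isoproterenol with phosphodiesterase inhibitor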
NPY-Y1 ag 2 = activates human NPY-Y1, counter-screen for NPY-Y2 potentiators; AID 1702; HEK293 Y1-CNGC, membrane potential fluorescence, agonism; activation, % at 3.6 µM; shares compounds with NPY-Y2 PAM-ag; 450 compounds, 37% hits;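 active means activation above the mean of DMSO-only control wells plus 3 SD, cut at about 18% in these data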;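 further: cells stimulated with 1 µM isoproterenol plus the PDE inhibitor Ro 20-1724; 0% = isoproterenol with DMSO and no NPY and 100% = 40 nM NPY; Y1 agonists lower the membrane potential dye signal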
CNGC inh = counter-screen for NPY-Y2 potentiators: inhibitors of CNG channel activity. shares compounds with NPY-Y2 PAM-ag. HEK293-CNG parental, isoproterenol cAMP, membrane potential fluorescence. inhibition, % at 3.6 µM. 450 compounds, 32% hits;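 active means inhibition above the control-well mean plus 3 SD of those wells, cut at about 22% in these data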;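 further: 0% = DMSO with isoproterenol and 100% = DMSO without isoproterenol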
Y2 agonist ctr = counter-screen for NPY-Y2 potentiators: agonists of human NPY-Y2; shares compounds with NPY-Y2 PAM-ag; HEK293 Y2/CNGC cells, membrane potential fluorescence, agonist mode; activation, % at 3.6 µM; 450 compounds, 56% hits; AID 1710;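 active means activation above the mean of solvent-only control wells plus 3 SD, cut at about 10% in these data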;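 further: cells stimulated by isoproterenol with no NPY added so direct agonism is tested; 0% = DMSO with isoproterenol alone and 100% = NPY at EC100 plus isoproterenol; agonism lowers probe fluorescence through less cAMP and CNG channel opening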
Active calls of the source: *; nt = no result shown. Rows were chosen to be rich in hits. Some 4.9% of all compounds tested hit in one or more screens of this group.

SMILES	RAM network inh	NPY Y1 blocker	NPY-Y2 antag	NPY-Y1 PAM-ag	NPY-Y2 PAM-ag	WT yeast gro inh	NPY-Y2 pot conf	NPY-Y1 potentiator	NPY-Y1 ag 2	CNGC inh	Y2 agonist ctr
COC(=O)c1[nH]c2ccc(Br)cc2c1NC(=O)CN1CCN(C2CCCCC2)CC1	2	6	13	30	33*	20	43*	57*	28*	49*	33*
CCc1cc[n+](/C(C(=S)Nc2cccc(C)c2)=C(/[O-])c2ccc(C)c([N+](=O)[O-])c2)cc1	1	-3	3	39	42*	0	4	11	9	15	15*
CC1=NC(=O)C(N=Nc2ccccc2C(=O)O)N1c1ccccc1 (configuration not stated)	1	-4	nt	30	30*	-9	21	29	10	-1	15*
CCCCN1C(=O)/C(=C/C=C2\N(C)c3ccccc3C2(C)C)SC1=S	7	3	1	13	-1	35	nt	nt	nt	nt	nt
O=C(N/N=C/c1ccc([N+](=O)[O-])o1)c1cc2ccccc2o1	nt	nt	nt	10	0	nt	nt	nt	nt	nt	nt
Cc1onc(-c2c(Cl)cccc2Cl)c1-c1nc2cc(Cl)ccc2c(=O)o1	nt	nt	nt	-5	-15	nt	nt	nt	nt	nt	nt
Cc1ccc2nc(N(CCN(C)C)C(=O)/C=C/c3cccs3)sc2c1	-1	6	5	17	52*	30	91*	107*	89*	86*	97*
Cc1cccc(Nc2nc(N)c([N+](=O)[O-])c(N3CCC(C)CC3)n2)c1	0	2	0	7	11	32	nt	nt	nt	nt	nt
O=C(NCCc1cccc(Cl)c1)c1ccc(Cl)c([N+](=O)[O-])c1	2	4	4	27	35*	30	20	32	22*	27*	26*
Cc1cccc2sc(NC(=O)C3CCN(S(=O)(=O)c4cc([N+](=O)[O-])ccc4Cl)CC3)nc12	4	-5	-1	28	40*	-5	29	22	24*	18	41*
Fc1ccc(Nc2ccnc(Nc3ccc(F)cc3)n2)cc1	-1	-5	-3	26	32*	75	21	28	15	24*	26*
CCSc1nnc(NC(=O)C2CCCCC2)s1	1	-2	1	1	19	-5	nt	nt	nt	nt	nt
Cc1nn(-c2ccccc2)c2[nH]c(=O)c(CNCC3CCCO3)cc12 (configuration not stated)	2	-1	1	3	10	-4	nt	nt	nt	nt	nt
O=C(c1ccc(F)cc1F)C1CCN(c2ccc([N+](=O)[O-])cn2)CC1	nt	nt	nt	31	46*	nt	8	-4	8	8	12*
Clc1cccc(CN2CCN(Cc3nc(CCc4ccccc4)no3)CC2)c1	0	4	nt	-4	-20	4	nt	nt	nt	nt	nt
O=C(Nc1ccc(Cl)cc1)N1CCCN(c2ccc(C(F)(F)F)cc2[N+](=O)[O-])CC1	nt	nt	nt	41	48*	nt	47*	76*	78*	60*	58*
Cc1ccc(NC2=Nc3ccccc3CS2)cc1	2	6	1	37	36*	17	1	-5	5	4	6
O=C1C=C(NCc2ccc(Cl)c(Cl)c2)CC1	-1	2	-1	8	12	-1	nt	nt	nt	nt	nt
COc1cc(CC(=O)NCc2ccc3c(c2)OCO3)cc(OC)c1OC	2	-6	0	-4	0	-1	nt	nt	nt	nt	nt
CC(=O)N=c1sc(S(N)(=O)=O)nn1C	0	4	1	2	1	13	nt	nt	nt	nt	nt
Cc1ccc(Cl)cc1Nc1nc(-c2sc(NC(=O)c3ccco3)nc2C)cs1	3	-7	2	28	-1	28	nt	nt	nt	nt	nt
CCOC(=O)C1=C(CNC(C)(C)CC(C)(C)C)NC(=O)NC1c1cccc([N+](=O)[O-])c1 (configuration not stated)	0	15	nt	-4	-11	9	nt	nt	nt	nt	nt
CCCCCCn1c(N2CCN(c3cccc(Cl)c3)CC2)nc2c1c(=O)[nH]c(=O)n2C	2	5	-1	-4	9	-9	nt	nt	nt	nt	nt
O=C(CSc1nc2c(cnn2-c2ccccc2)c(=O)[nH]1)c1ccc(Cl)cc1	0	0	1	-17	-12	-7	nt	nt	nt	nt	nt
CCc1cccc(NC(=O)c2cc(OC)c(OC)c(OC)c2)c1	1	3	nt	-10	61*	10	-7	-8	-20	-2	-1
SMILES	RAM network inh	NPY Y1 blocker	NPY-Y2 antag	NPY-Y1 PAM-ag	NPY-Y2 PAM-ag	WT yeast gro inh	NPY-Y2 pot conf	NPY-Y1 potentiator	NPY-Y1 ag 2	CNGC inh	Y2 agonist ctr
COC(=O)CCSc1cc(NCCOC(C)=O)c([N+](=O)[O-])c2nonc12	2	-7	0	-7	43*	-1	-2	-3	-6	4	-3
CCn1c(=NC(=O)CSC(C)=O)sc2cc(OC)ccc21	3	-9	-8	46	34*	3	23	28	43*	29*	41*
CC(=O)c1c(C)[nH]c(C(=O)OCCCCN2C(=O)c3ccccc3C2=O)c1C	5	4	3	-31	39*	1	1	-11	12	-7	22*
OCCN(CCO)c1ccc2ccccc2c1	2	-6	nt	11	-7	-17	nt	nt	nt	nt	nt
NC(=O)c1ccc2nc(NC(=O)c3ccc(N)cc3)sc2c1	4	-5	nt	23	31*	8	11	14	18*	16	18*
COc1ccc(NC(=S)Nc2ccc(Oc3ccccc3)cc2)cc1	2	-8	6	15	-7	4	nt	nt	nt	nt	nt
Nc1ccccc1NC1CCCCC1	1	-3	nt	33	36*	32	21	34	17	26*	24*
C(=C\c1ccccc1)/CSc1nnc(-c2ccncc2)n1Cc1ccco1	2	-1	1	-20	6	0	nt	nt	nt	nt	nt
O=C(O)CCCCCCNS(=O)(=O)c1ccccc1	1	2	-1	-18	1	-8	nt	nt	nt	nt	nt
